Measured values pooled from the literature.
Compare with care: the assays were run in different laboratories.
Organism: Staphylococcus aureus
Effect on: microbial growth

SMILES	test	system	conditions	MIC
Cc1ccc2[nH]c3c(c2c1)CCCC3NCCc1ccc(Br)cc1 (stereo not drawn)	broth dilution	VISA	–	4 µg/mL
CN[C@@H]1[C@H](O)[C@H](NC)[C@H]2O[C@@]3(O)C(=O)C[C@@H](C)O[C@H]3O[C@@H]2[C@H]1O	broth dilution	8325	–	25 µg/mL
CC1=C(C(=O)O)N2C(=O)[C@@H](NC(=O)[C@H](N)C3=CCC=CC3)[C@H]2SC1	–	USA300	–	128 µg/mL
CN[C@H](CC(C)C)C(=O)N[C@H]1C(=O)N[C@@H](CC(N)=O)C(=O)N[C@H]2C(=O)N[C@H]3C(=O)N[C@H](C(=O)N[C@H](C(=O)O)c4cc(O)cc(O)c4-c4cc3ccc4O)[C@H](O)c3ccc(c(Cl)c3)Oc3cc2cc(c3O[C@@H]2O[C@H](CO)[C@@H](O)[C@H](O)[C@H]2O[C@H]2C[C@](C)(N)[C@H](O)[C@H](C)O2)Oc2ccc(cc2Cl)[C@H]1O	broth dilution	ATCC29213	–	1 µg/mL
Cc1onc(-c2ccccc2)c1C(=O)N[C@@H]1C(=O)N2[C@@H]1SC(C)(C)[C@@H]2C(=O)O	broth dilution	MRSA	–	32 µg/mL
CSc1ccc(-c2nc3ccc(C)cc3n2Cc2ccccc2)cc1	broth dilution	ATCC43300 MRSA	drug-resistant strain	256 µg/mL
CNC(=O)c1cc(Sc2ccc(NC(=S)Nc3ccc(Cl)c(C(F)(F)F)c3)cc2)ccn1	–	NCTC8325	–	3 µM
CCCCCCCC/C=C\CCCCCCCCNC(=O)CP(=O)(O)O	–	ATCC33591 MRSA	drug-resistant strain	100 µg/mL
COC(=O)c1cc(-c2cccc(NC(=O)Nc3ccc(Cl)cc3)c2)on1	broth dilution	ATCC29213	–	> 64 µg/mL
COc1cccc(-c2nc3ccc(C)cc3[nH]2)c1	broth dilution	ATCC43300 MRSA	drug-resistant strain	256 µg/mL
Cc1ccccc1-n1c(Cn2ncc3c(N)ncnc32)nc2cccc(C)c2c1=O	–	NCTC8325	–	> 30 µM
COC(=O)c1cc(-c2cccc(NC(=O)NCc3ccccc3)c2)on1	broth dilution	ATCC29213	–	> 64 µg/mL
CCCCCCCCCCCCCCCC(=O)C(F)(F)P(=O)(O)O	–	ATCC33591 MRSA	drug-resistant strain	100 µg/mL
COC(=O)c1cc(-c2cccc(NC(=S)Nc3cc(C(F)(F)F)cc(C(F)(F)F)c3)c2)on1	broth dilution	ATCC29213	–	8 to 16 µg/mL
CC1(C)S[C@@H]2[C@H](NC(=O)Cc3ccccc3)C(=O)N2[C@H]1C(=O)O	–	USA300	–	128 µg/mL
CC1C(=NOCc2cc(-c3ccc(Cl)cc3)no2)CC(c2ccccc2)OC1c1ccccc1 (stereo not drawn)	broth dilution	MTCC96	24 h	25 µg/mL
Cc1cccc2nc(-c3ccc([N+](=O)[O-])o3)[nH]c12	broth dilution	ATCC700699 MRSA	drug-resistant strain	2 µg/mL
CN[C@H](CC(C)C)C(=O)N[C@H]1C(=O)N[C@@H](CC(N)=O)C(=O)N[C@H]2C(=O)N[C@H]3C(=O)N[C@H](C(=O)N[C@H](C(=O)O)c4cc(O)cc(O)c4-c4cc3ccc4O)[C@H](O)c3ccc(c(Cl)c3)Oc3cc2cc(c3O[C@@H]2O[C@H](CO)[C@@H](O)[C@H](O)[C@H]2O[C@H]2C[C@](C)(N)[C@H](O)[C@H](C)O2)Oc2ccc(cc2Cl)[C@H]1O	–	BAA2312	drug-resistant strain	0.78 µg/mL
Cc1ccc2nc(-c3ccc(Cl)cc3)[nH]c2c1	broth dilution	ATCC43300 MRSA	drug-resistant strain	512 µg/mL
Cc1cc(Cl)ccc1-c1ccc(/C=C2\SC(=S)N(CC(=O)O)C2=O)o1	broth dilution	MRSA USA300	drug-resistant strain	8 to 64 µg/mL
COc1cccc(OC)c1C(=O)N[C@@H]1C(=O)N2[C@@H]1SC(C)(C)[C@@H]2C(=O)O	–	ATCCBAA1720	drug-resistant strain, clinical isolate	> 64 µg/mL
C/C(=C\C(=O)OCCCCCCCCC(=O)O)C[C@@H]1OC[C@H](C[C@@H]2O[C@H]2[C@@H](C)[C@H](C)O)[C@@H](O)[C@H]1O	–	MRSA	drug-resistant strain	0.5 µM
COC(=O)c1cc(-c2cccc(NC(=S)Nc3ccc([N+](=O)[O-])cc3)c2)on1	broth dilution	ATCC29213	–	> 64 µg/mL

SMILES	test	system	conditions	MIC
CCCC(=O)CP(=O)(O)O	–	ATCC33591 MRSA	drug-resistant strain	> 200 µg/mL
Clc1ccc(-c2nc3ccccc3[nH]2)cc1	broth dilution	ATCC43300 MRSA	drug-resistant strain	128 µg/mL
CN[C@H](CC(C)C)C(=O)N[C@H]1C(=O)N[C@@H](CC(N)=O)C(=O)N[C@H]2C(=O)N[C@H]3C(=O)N[C@H](C(=O)N[C@H](C(=O)O)c4cc(O)cc(O)c4-c4cc3ccc4O)[C@H](O)c3ccc(c(Cl)c3)Oc3cc2cc(c3O[C@@H]2O[C@H](CO)[C@@H](O)[C@H](O)[C@H]2O[C@H]2C[C@](C)(N)[C@H](O)[C@H](C)O2)Oc2ccc(cc2Cl)[C@H]1O	broth dilution	ATCCBAA44	drug-resistant strain	1 µg/mL
COc1ccc(NC(=O)Nc2ccc(Cl)c(C(F)(F)F)c2)cc1	–	NCTC8325	–	3 µM
O=C(Nc1cccc(-c2cc(C(=O)O)no2)c1)Nc1ccc(Cl)c(Cl)c1	broth dilution	ATCC29213	–	> 64 µg/mL
CCCCCCCCCCCCCCCC(=O)N(C)[C@H](CO)C(=O)N[C@H](C)C(=O)NCC(=O)N(C)[C@@H]1C(=O)N[C@@H](C)C(=O)N[C@H](C(=O)O)Cc2ccc(O)c(c2)-c2cc1ccc2O	–	MRSA	–	25 µg/mL
Clc1ccc(-c2nc3ccccc3n2Cc2ccccc2)cc1Cl	broth dilution	ATCC43300 MRSA	drug-resistant strain	16 µg/mL
CNC(C)[C@@H]1CC[C@@H](N)[C@@H](O[C@H]2[C@H](O)[C@@H](O[C@H]3OC[C@](C)(O)[C@H](NC)[C@H]3O)[C@H](N)C[C@@H]2N)O1 (stereo partly drawn)	–	NCTC8325	–	0.5 to 1 µM
CO[C@H]1[C@H](O[C@H]([C@H]2O[C@@H](n3ccc(=O)[nH]c3=O)[C@H](O)[C@@H]2O)[C@H](NCCCNC(=O)[C@@H](NC(=O)[C@@H](NC(=O)N[C@H](C(=O)O)C(C)C)[C@@H]2CCN=C(N)N2)[C@@H](OC(=O)CCCCCCC(C)C)C(C)C)C(=O)O)O[C@H](CN)[C@H]1O	–	NEWMAN	–	> 32 µg/mL
O=C(CCCCC1CCCCC1)CP(=O)(O)O	–	ATCC33591 MRSA	drug-resistant strain	> 200 µg/mL
O=[N+]([O-])c1cccc(-c2nc3ccccc3[nH]2)c1	broth dilution	ATCC43300 MRSA	drug-resistant strain	64 µg/mL
CCC(CC)c1cc(CCN2CCCN(Cc3ccc(C(F)(F)F)cc3)CC2)nc(-c2ccncc2)n1	–	ATCCBAA41	drug-resistant strain, clinical isolate	6 µg/mL
CN[C@H](CC(C)C)C(=O)N[C@H]1C(=O)N[C@@H](CC(N)=O)C(=O)N[C@H]2C(=O)N[C@H]3C(=O)N[C@H](C(=O)N[C@H](C(=O)O)c4cc(O)cc(O)c4-c4cc3ccc4O)[C@H](O)c3ccc(c(Cl)c3)Oc3cc2cc(c3O[C@@H]2O[C@H](CO)[C@@H](O)[C@H](O)[C@H]2O[C@H]2C[C@](C)(N)[C@H](O)[C@H](C)O2)Oc2ccc(cc2Cl)[C@H]1O	–	USA300	–	1 µg/mL
COC(=O)c1cc(-c2cccc(NC(=O)Nc3c(C)cccc3C)c2)on1	broth dilution	ATCC29213	–	> 64 µg/mL
CC1(C)CC[C@]2(C(=O)O)CC[C@]3(C)C(=CC[C@@H]4[C@@]5(C)CC[C@H](O)C(C)(C)[C@@H]5CC[C@]43C)[C@@H]2C1	–	ATCC25923	–	32 µg/mL
O=[N+]([O-])c1ccc(-c2nc3ccccc3n2Cc2ccccc2)cc1	broth dilution	ATCC43300 MRSA	drug-resistant strain	4 µg/mL
COC(=O)c1cc(-c2cccc(NC(=S)Nc3cccc(Cl)c3)c2)on1	broth dilution	ATCC29213	–	> 64 µg/mL
CCCCCC/C=C\CCCCCCCCCc1cc(O)cc(O)c1	broth dilution	USA300	drug-resistant strain	> 64 µg/mL
COC(=O)c1cc(-c2cccc(NC(=S)Nc3ccc(C#N)cc3)c2)on1	broth dilution	ATCC29213	–	> 64 µg/mL
c1ccc(CCOC2CCCc3c2[nH]c2ccccc32)cc1 (stereo not drawn)	broth dilution	ATCC29213	–	> 16 µg/mL
Cc1ccc2nc(-c3ccc(Cl)cc3)n(Cc3ccccc3)c2c1	broth dilution	ATCC43300 MRSA	drug-resistant strain	8 µg/mL
O=C(CCCCC1CCCCC1)NP(=O)(O)O	–	ATCC33591 MRSA	drug-resistant strain	> 200 µg/mL
